Article PMC8341375 (RSC Chemical Biology, 2021)

Columns and labels:
[1] = tested on: recombinant CYP19; assay: Soret shifts by absorption spectroscopy; type: binding; conditions: titration of up to 100 μM, 2 μM ASD
Outline: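 Purified recombinant CYP19 (from codon-optimized CYP19A1 cDNA in pCW) at 2–3 μM in 100 mM potassium phosphate, pH 7.4. Test compound titrated (6–36 μM, then 100 μM) with ACN kept ≤3%, with or without 2 μM androstenedione. UV-Vis absorption scans after 10 min at 25 °C. Adducts were dithionite-reduced and exposed to CO in some runs.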

[2] = molecular target: T1, aromatase (CYP19) (Homo sapiens, UniProt P11511); assay: CYP19/MFC aromatase inhibition assay; type: biochemical; conditions: for Fractional activity at saturation / Hill slope: dose-response fit, 7.5 nM P450, 25 μM MFC; for Hill slope: AR19 fixed to 1
T1 sequence (P11511 1-503): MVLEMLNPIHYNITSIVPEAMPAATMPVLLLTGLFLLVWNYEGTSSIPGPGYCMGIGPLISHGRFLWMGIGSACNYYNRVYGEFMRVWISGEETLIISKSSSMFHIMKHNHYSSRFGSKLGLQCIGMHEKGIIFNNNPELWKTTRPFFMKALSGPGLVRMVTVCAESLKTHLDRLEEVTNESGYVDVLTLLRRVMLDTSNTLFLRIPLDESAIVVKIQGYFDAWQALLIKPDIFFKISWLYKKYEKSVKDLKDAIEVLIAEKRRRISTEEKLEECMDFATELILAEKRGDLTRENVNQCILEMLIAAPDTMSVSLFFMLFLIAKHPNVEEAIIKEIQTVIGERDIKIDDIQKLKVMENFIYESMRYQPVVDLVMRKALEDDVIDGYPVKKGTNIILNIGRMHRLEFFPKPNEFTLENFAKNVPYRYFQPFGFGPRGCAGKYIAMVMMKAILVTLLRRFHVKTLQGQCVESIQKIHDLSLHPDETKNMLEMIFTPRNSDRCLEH

[3] = molecular target: T1, aromatase (CYP19); conditions: noncompetitive AI; cited from earlier work
[4] = molecular target: T2, CYP19 (Homo sapiens, UniProt P11511); assay: AR11 and AR13 steady-state kinetics assay; type: biochemical; conditions: nonlinear regression, no inhibitor
T2 sequence (P11511 1-503): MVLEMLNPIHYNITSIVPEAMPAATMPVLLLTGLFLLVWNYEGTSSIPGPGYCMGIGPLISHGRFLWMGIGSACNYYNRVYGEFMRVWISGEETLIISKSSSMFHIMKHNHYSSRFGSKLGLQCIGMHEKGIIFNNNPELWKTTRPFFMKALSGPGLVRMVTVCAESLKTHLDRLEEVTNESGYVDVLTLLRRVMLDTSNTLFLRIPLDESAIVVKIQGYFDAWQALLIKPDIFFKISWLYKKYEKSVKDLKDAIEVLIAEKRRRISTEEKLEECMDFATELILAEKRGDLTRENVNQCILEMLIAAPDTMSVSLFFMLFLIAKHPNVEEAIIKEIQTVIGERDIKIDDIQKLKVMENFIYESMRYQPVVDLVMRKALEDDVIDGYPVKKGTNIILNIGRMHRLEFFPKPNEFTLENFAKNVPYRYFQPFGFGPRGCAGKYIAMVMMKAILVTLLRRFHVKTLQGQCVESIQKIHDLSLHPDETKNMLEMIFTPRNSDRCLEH

[5] = substrate: COc1ccc2c(C(F)(F)F)cc(=O)oc2c1; assay: AR11 and AR13 steady-state kinetics assay; type: biochemical; conditions: other: nonlinear regression, no inhibitor; pH 7.4; 37.0 °C

For `CC/C(=C(\c1ccc(O)cc1)c1ccc(OCCNC)cc1)c1ccccc1` [Endoxifen, endoxifen], the “Soret peak shift from 395 nm in the CYP19 ASD-bound state” value [1] was “did not induce a Soret peak shift”, the IC50 ([2]; IC50, 7.5 nM P450, 25 μM MFC, 4-parameter logistic model (AR19: 3-parameter, Hill 1), ± SEM) was 30.9 ± 3.1 µM and the “Fractional activity at saturation” value [2] was 0.02 ± 0.02. For the same molecule, the Hill slope [2] was 2.27 ± 0.41, the Hill slope ([2]; listed as endoxifen) was 2 and the Ki [3] was 4 µM.

With `CC(=O)N1CCN(c2ccc(OCC3COC(Cn4ccnc4)(c4ccc(Cl)cc4Cl)O3)cc2)CC1` (stereo not shown) [Ketoconazole, ketoconazole] the “Fractional activity at saturation” value [2] was 0.03 ± 0.01 and the Hill slope [2] was 1.12 ± 0.07.

With `COc1ccc2c(C(F)(F)F)cc(=O)oc2c1` [MFC, 7-methoxy-4-(trifluoromethyl)coumarin] the “substrate Vmax” value [4] was 0.731 pmol HFC min^−1 pmol^−1 P450.

B1: CYP19 (Homo sapiens) (protein)
chain: MVLEMLNPIHYNITSIVPEAMPAATMPVLLLTGLFLLVWNYEGTSSIPGPGYCMGIGPLISHGRFLWMGIGSACNYYNRVYGEFMRVWISGEETLIISKSSSMFHIMKHNHYSSRFGSKLGLQCIGMHEKGIIFNNNPELWKTTRPFFMKALSGPGLVRMVTVCAESLKTHLDRLEEVTNESGYVDVLTLLRRVMLDTSNTLFLRIPLDESAIVVKIQGYFDAWQALLIKPDIFFKISWLYKKYEKSVKDLKDAIEVLIAEKRRRISTEEKLEECMDFATELILAEKRGDLTRENVNQCILEMLIAAPDTMSVSLFFMLFLIAKHPNVEEAIIKEIQTVIGERDIKIDDIQKLKVMENFIYESMRYQPVVDLVMRKALEDDVIDGYPVKKGTNIILNIGRMHRLEFFPKPNEFTLENFAKNVPYRYFQPFGFGPRGCAGKYIAMVMMKAILVTLLRRFHVKTLQGQCVESIQKIHDLSLHPDETKNMLEMIFTPRNSDRCLEH
B1 showed a Km [5] of 28.48 µM.
